Reference: ChEMBL document CHEMBL1137706, “Design, synthesis, and anti-tumor evaluation of novel symmetrical bis-benzimidazoles” (Eur J Med Chem, 2009)

Tests used:
Assay type in all cases: functional, cell-based
SK-OV-3 = test: Antitumor activity against human SKOV3 cells after 72 hrs by MTT assay; conditions: SK-OV-3, 72 h
How it was run: (§1)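 Cells grown in RPMI1640 with 10% fetal bovine serum, seeded at 4.0 × 10^4 cells/well and left 4 h at 37 °C, 5% CO2 to adhere. Compound then added and incubation continued 72 h at 37 °C, 5% CO2. Viability read by standard MTT assay.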

HeLa = test: Antitumor activity against human HeLa cells after 72 hrs by MTT assay; how it was run: as §1
BGC-823 = test: Antitumor activity against human BGC823 cells after 72 hrs by MTT assay; conditions: BGC-823, 72 h; how it was run: as §1

SMILES	IC50 (SK-OV-3)	IC50 (HeLa)	IC50 (BGC-823)
CCOc1ccnc(CSc2nc3ccc(-c4ccc5nc(SCc6nccc(OCC)c6C)[nH]c5c4)cc3[nH]2)c1C	> 50 µM	> 50 µM	> 50 µM
COc1ccnc(CSc2nc3ccc(-c4ccc5nc(SCc6nccc(OC)c6OC)[nH]c5c4)cc3[nH]2)c1OC	> 50 µM	> 50 µM	> 50 µM
Clc1ccc(CSc2nc3ccc(-c4ccc5nc(SCc6ccc(Cl)nc6)[nH]c5c4)cc3[nH]2)cn1	> 50 µM	> 50 µM	> 50 µM
c1ccc(CSc2nc3ccc(-c4ccc5nc(SCc6ccccn6)[nH]c5c4)cc3[nH]2)nc1	38.6 µM	7.1 µM	16.4 µM
c1cncc(CSc2nc3ccc(-c4ccc5nc(SCc6cccnc6)[nH]c5c4)cc3[nH]2)c1	8.73 µM	> 50 µM	> 50 µM
c1cc(CSc2nc3ccc(-c4ccc5nc(SCc6ccncc6)[nH]c5c4)cc3[nH]2)ccn1	2.81 µM	32.4 µM	11 µM
Cc1c(OCC(F)(F)F)ccnc1CSc1nc2ccc(-c3ccc4nc(SCc5nccc(OCC(F)(F)F)c5C)[nH]c4c3)cc2[nH]1	23 µM	18.3 µM	> 50 µM
CC(=O)O[C@H]1C(=O)[C@@]2(C)[C@H]([C@H](OC(=O)c3ccccc3)[C@]3(O)C[C@H](OC(=O)[C@H](O)[C@@H](NC(=O)c4ccccc4)c4ccccc4)C(C)=C1C3(C)C)[C@]1(OC(C)=O)CO[C@@H]1C[C@@H]2O [PACLITAXEL]	0.00134 µM	–	–

The next lines start with the values.

IC50 (SK-OV-3)	IC50 (HeLa)	IC50 (BGC-823)	SMILES
> 50 µM	45.4 µM	> 50 µM	COc1c(Cl)ccnc1CSc1nc2ccc(-c3ccc4nc(SCc5nccc(Cl)c5OC)[nH]c4c3)cc2[nH]1
> 50 µM	> 50 µM	> 50 µM	COc1ccnc(CSc2nc3ccc(-c4ccc5nc(SCc6nccc(OC)c6C)[nH]c5c4)cc3[nH]2)c1C
2.95 µM	> 50 µM	> 50 µM	COc1c(C)cnc(CSc2nc3ccc(-c4ccc5nc(SCc6ncc(C)c(OC)c6C)[nH]c5c4)cc3[nH]2)c1C
